In ChEMBL document CHEMBL2034888, “Synthesis, anticonvulsant activity, and neuropathic pain-attenuating activity of N-benzyl 2-amino-2-(hetero)aromatic acetamides” (Bioorg Med Chem, 2012):

Experiments:
[1] = tested on: Mus musculus; test: Anticonvulsant activity in ip dosed albino CF-1 mouse assessed as protection against maximal electroshock-induced seizure; type: functional; conditions: albino CF-1, ip
[2] = Neurotoxicity in ip dosed albino CF-1 mouse by rotorod test; type: toxicity, organism-based; conditions: in vivo
[3] = tested on: Mus musculus; test: Anticonvulsant activity in ip dosed NMRI mouse assessed as protection against maximal electroshock-induced seizure after 30 mins postdose; type: functional; conditions: 0.5 h; for minimal effective dose: read-out: MED
Summary of the method: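 Adult male NMRI mice given compound intraperitoneally; maximal electroshock seizure test run 30 min after dosing. Where a dose–response was run, ED50 in mg/kg was derived. Otherwise a minimal active dose was reported, or the percentage of mice protected at a single dose.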

[4] = tested on: Mus musculus; test: Anticonvulsant activity in ip dosed NMRI mouse assessed as protection against 6 Hz psychomotor seizure after 30 mins; type: functional; conditions: 0.5 h
Summary of the method: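 Adult male NMRI mice dosed ip. Psychomotor seizures were induced by 6 Hz stimulation at 44 mA, 30 min after administration. ED50 in mg/kg was derived where determinable, otherwise a minimal active dose was reported.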

[5] = tested on: Mus musculus; test: Antinociceptive activity in NMRI mouse neuropathic pain model assessed as protection against formalin-induced nociceptive behaviour at 90 mg/kg, ip after 30 mins; type: functional; conditions: route intraperitoneal
Summary of the method: (§1)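 Formalin test in adult male NMRI mice used as a prescreen for pain attenuation, 30 min after ip administration. ED50 in mg/kg was derived where possible. Otherwise the percent protected after a single stated dose was reported.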

[6] = tested on: Mus musculus; test: Toxicity in ip dosed NMRI mouse assessed as tremors at 90 mg/kg, ip after 30 mins; type: organism-based; design: dose 90 mg/kg, route intraperitoneal; conditions: in vivo, 0.5 h
Summary of the method: (§2)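 Adult male NMRI mice were dosed ip. Whole-animal pharmacological observation was made at the stated mg/kg dose, recording tremors, convulsions, writhing, impaired gait or mortality. Timing was 30 min post-dose.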

[7] = tested on: Mus musculus; test: Antinociceptive activity in ip dosed NMRI mouse neuropathic pain model assessed as protection against formalin-induced nociceptive behaviour after 30 mins; type: functional; conditions: 0.5 h; summary of the method: as §1
[8] = tested on: Mus musculus; test: Toxicity in ip dosed NMRI mouse assessed as convulsions at 160 mg/kg, ip after 30 mins; type: organism-based; design: dose 160 mg/kg, route intraperitoneal; conditions: in vivo, 0.5 h; summary of the method: as §2
[9] = tested on: Mus musculus; test: Protective index, ratio of TD50 for NMRI mouse to ED50 for antinociceptive activity in ip dosed NMRI mouse neuropathic pain model; type: functional
[10] = tested on: Mus musculus; test: Protective index, ratio of TD50 for NMRI mouse to ED50 for anticonvulsant activity in ip dosed NMRI mouse by maximal electroshock seizure test; type: functional
[11] = Neurotoxicity in ip dosed NMRI mouse after 30 mins by rotorod test; type: toxicity, organism-based; conditions: in vivo
Summary of the method: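 Neurological impairment was scored by rotorod in adult male NMRI mice 30 min after ip dosing. TD50 in mg/kg was derived where possible, otherwise the maximal tolerated dose was given.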

[12] = tested on: Mus musculus; test: Antinociceptive activity in NMRI mouse neuropathic pain model assessed as protection against formalin-induced nociceptive behaviour at 24 mg/kg, ip after 30 mins; type: functional; conditions: route intraperitoneal; summary of the method: as §1
[13] = tested on: Mus musculus; test: Toxicity in ip dosed NMRI mouse assessed as convulsions at 77 mg/kg, ip after 30 mins; type: organism-based; design: dose 77 mg/kg, route intraperitoneal; conditions: in vivo, 0.5 h; summary of the method: as §2
[14] = tested on: Mus musculus; test: Toxicity in ip dosed NMRI mouse assessed as mortality at 140 mg/kg, ip after 30 mins; type: organism-based; design: dose 140 mg/kg, route intraperitoneal; conditions: in vivo, 0.5 h
Summary of the method: (§3)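 Adult male NMRI mice dosed intraperitoneally. Whole-animal pharmacological observation at the listed mg/kg dose, with convulsions and mortality recorded as signs. This was done alongside MES, 6 Hz (44 mA) psychomotor seizure, formalin and rotorod testing, which were read 30 min after ip dosing.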

[15] = Ratio of drug level in brain to plasma in mouse; type: ADME, organism-based; conditions: brain and plasma, read-out: BPR
[16] = tested on: Mus musculus; test: Toxicity in ip dosed NMRI mouse assessed as convulsions at 105 mg/kg, ip after 30 mins; type: organism-based; design: dose 105 mg/kg, route intraperitoneal; conditions: in vivo, 0.5 h; summary of the method: as §3
[17] = tested on: Mus musculus; test: Toxicity in ip dosed NMRI mouse assessed as mortality at 105 mg/kg, ip after 30 mins; type: organism-based; design: dose 105 mg/kg, route intraperitoneal; conditions: in vivo, 0.5 h; summary of the method: as §3
[18] = tested on: Mus musculus; test: Toxicity in ip dosed NMRI mouse assessed as tremors at 59 mg/kg, ip after 30 mins; type: organism-based; design: dose 59 mg/kg, route intraperitoneal; conditions: in vivo, 0.5 h; summary of the method: as §2
[19] = tested on: Mus musculus; test: Toxicity in ip dosed NMRI mouse assessed as writhings at 59 mg/kg, ip after 30 mins; type: organism-based; design: dose 59 mg/kg, route intraperitoneal; conditions: in vivo, 0.5 h; summary of the method: as §2
[20] = tested on: Mus musculus; test: Toxicity in ip dosed NMRI mouse assessed as convulsions at 110 mg/kg, ip after 30 mins; type: organism-based; design: dose 110 mg/kg, route intraperitoneal; conditions: in vivo, 0.5 h; summary of the method: as §3
[21] = tested on: Mus musculus; test: Antinociceptive activity in NMRI mouse neuropathic pain model assessed as protection against formalin-induced nociceptive behaviour at 110 mg/kg, ip after 30 mins; type: functional; conditions: route intraperitoneal; summary of the method: as §1
[22] = tested on: Mus musculus; test: Toxicity in ip dosed NMRI mouse assessed as mortality at 110 mg/kg, ip after 30 mins; type: organism-based; design: dose 110 mg/kg, route intraperitoneal; conditions: in vivo, 0.5 h; summary of the method: as §3

| SMILES | ED50 [3] [mg/kg] | ED50 [4] [mg/kg] | ED50 [7] [mg/kg] | Ratio TD50/ED50 [10] | also measured |
| --- | --- | --- | --- | --- | --- |
| CC(=O)NC(C(=O)NCc1ccccc1)c1cc2ccccc2o1 (racemic) |  |  |  |  | ED50 [1]: 100 mg/kg; TD50 [2]: 100 mg/kg |
| CC(=O)NC(C(=O)NCc1ccccc1)c1ccc2ccccc2c1 (racemic) |  |  |  |  | ED50 [1]: > 300 mg/kg; TD50 [2]: > 300 mg/kg |
| NC(C(=O)NCc1ccccc1)c1cc2ccccc2o1 (racemic) | 90 | > 120 |  |  | Activity [5]: 31%; Activity [6]: Toxic |
| NC(C(=O)NCc1ccccc1)c1cccs1 (racemic) |  | > 91 | 48 | <0.8 | minimal effective dose [3]: 68 mg/kg; Activity [8]: Toxic; Ratio TD50/ED50 [9]: <1.1; MTD at 0.5 h [11]: 51 mg/kg |
| NC(C(=O)NCc1ccccc1)c1nccs1 (racemic) | 67 | > 140 | 45 | <2.1 | Ratio TD50/ED50 [9]: <3.1; MTD at 0.5 h [11]: 140 mg/kg |
| NC(C(=O)NCc1ccccc1)c1cc2ccccc2s1 (racemic) | 120 | > 170 | 66 |  |  |
| NC(C(=O)NCc1ccccc1)c1ccccc1 (racemic) | > 30 | > 43 |  | >1.7 | Activity [12]: 37%; Ratio TD50/ED50 [9]: >1.2; Activity [13]: Toxic; TD50 at 0.5 h [11]: 51 mg/kg; Activity [14]: Toxic |
| NC(C(=O)NCc1ccccc1)c1ccccn1 (racemic) |  | > 100 | 33 |  | minimal effective dose [3]: 100 mg/kg; Kp [15]: 2.7; MTD at 0.5 h [11]: 180 mg/kg |
| NC(C(=O)NCc1ccccc1)c1cccnc1 (racemic) |  | > 210 | 74 |  | minimal effective dose [3]: 120 mg/kg |
| NC(C(=O)NCc1ccccc1)c1ccncc1 (racemic) |  | > 120 | 67 |  | minimal effective dose [3]: 210 mg/kg |
| NC(C(=O)NCc1ccccc1)c1cnccn1 (racemic) | 85 |  | > 160 | >1.9 | Ratio TD50/ED50 [9]: >1; minimal effective dose ([4]; read-out: MED): 28 mg/kg; TD50 at 0.5 h [11]: > 160 mg/kg |
| NC(C(=O)NCc1ccccc1)c1cccc2ccccc12 (racemic) | > 69 | > 59 | > 33 |  | Activity [16]: Toxic; Activity [17]: Toxic |
| NC(C(=O)NCc1ccccc1)c1nccc2ccccc12 (racemic) | > 52 | > 93 | 29 |  |  |
| NC(C(=O)NCc1ccccc1)c1ccc2ccccc2c1 (racemic) | 45 | > 110 | < 110 | <2.4 | Activity [18]: Toxic; Activity [19]: Toxic; Activity [20]: Toxic; Activity [21]: 100%; TD50 at 0.5 h [11]: 110 mg/kg; Activity [22]: Toxic |
